Article PMC3217170 (Biochimica et biophysica acta, 2011)

Key:
CCKA receptor = CCKA receptor mediation of PKCθ T538 phosphorylation in pancreatic acini; assay type: cell-based, rat
PKD (pS744/748) = assay: PKD phosphorylation stimulated by CCK or TPA; assay type: cell-based, rat; conditions: no inhibitor, p<0.05
Procedure, shortened: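 Collagenase-dispersed rat acini preincubated 3 h ± 20 μM PKCθ pseudosubstrate, then CCK (10 nM, 2.5 min) or TPA (1 μM, 5 min), and lysed. Equal protein Western-blotted for pY311 PKCδ, pS744/748 PKD, pS338 RafC or pY416 Src, with total PKCθ and α/β tubulin as loading controls. Bands quantified by densitometry in the linear range. ≥3 experiments; mean±SEM; paired t-test.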

PKCθ / MALT-1 = assay: Co-IP association of PKCθ with MALT-1; assay type: cell-based, rat; conditions: CCK 10 nM or TPA 1 μM, data not shown
PKCθ / RafA = assay: Co-IP association of PKCθ with RafA; assay type: cell-based, rat; conditions: 2.5 min, 3 independent experiments; for association of PKCθ with RafA: CCK 10 nM or TPA 1 μM
PKCθ / Lyn = assay: Co-IP association of PKCθ with Lyn; assay type: cell-based, rat; conditions: 2.5 min, 3 independent experiments; for association of PKCθ with Lyn: CCK 10 nM or TPA 1 μM
PKCθ / Akt = assay: Co-IP association of PKCθ with Akt; assay type: cell-based, rat; conditions: CCK 10 nM or TPA 1 μM, 2.5 min, 3 independent experiments
[1] = test system: PKCθ (pT538) in pancreatic acini; assay: PKCθ T538 phosphorylation in rat pancreatic acini; assay type: cell-based; conditions: for tmax of pT538 PKCθ phosphorylation / pT538 PKCθ phosphorylation, maximum at about 1 min / pT538 PKCθ phosphorylation at 30 min: time course; for tmax of pT538 PKCθ phosphorylation / pT538 PKCθ phosphorylation, maximum at about 1 min / pT538 PKCθ phosphorylation at 30 min / stimulation of PKCθ phosphorylation (pT538), secretagogues: 5 independent experiments; for stimulation of PKCθ phosphorylation (pT538), secretagogues: isolated rat pancreatic acini, 5 minutes, Western blot
pT538 PKCθ = assay: PKCθ immunofluorescence-cytochemistry; assay type: cell-based, rat; conditions: TPA 1 μM or CCK 10 nM, 10 minutes; 4 independent experiments
Procedure, shortened: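 Acini left untreated or given TPA 1 μM or CCK 10 nM for 10 min, then washed, fixed, permeabilized and cytocentrifuged onto poly-L-lysine slides. Labelled overnight at 4 °C with rabbit anti-pT538 PKCθ and mouse anti-E-cadherin (1:500), detected with Alexa 488/555 secondaries, nuclei stained with DAPI. Isotype-matched primary as negative control; 4 experiments.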

PKCθ / p85 PI3K = assay: Co-IP association of PKCθ with p85 PI3K; assay type: cell-based, rat
Procedure, shortened: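 Rat acini stimulated with CCK 10 nM or TPA 1 μM, then lysed in CelLytic buffer with vanadate, PMSF and protease inhibitors. Lysate (750 μg/ml) incubated overnight at 4 °C with 4 μg antibody and protein G-agarose. Immunoprecipitates washed with PBS, then analysed by SDS-PAGE and Western blotting.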

PKCθ [2] = assay: PKCθ translocation to membranes; assay type: cell-based, rat; conditions: p<0.05, mean±S.E., 5 independent experiments
Procedure, shortened: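 Acini stimulated with CCK for 1 min or TPA for 5 min, then homogenized in Tris pH 7.5 buffer with EGTA/EDTA, vanadate, PMSF and protease inhibitors. The cleared supernatant was spun at 60,000×g for 30 min at 4 °C. The membrane pellet was washed, solubilized in Triton/deoxycholate buffer, sonicated and spun at 10,000×g. Western blot used anti-PKCθ; calpain and E-cadherin served as fraction markers. Results given as % control; 5 experiments.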

PKCθ / Cbl = assay: Co-IP association of PKCθ with Cbl; assay type: cell-based, rat; conditions: CCK 10 nM or TPA 1 μM, data not shown
PKCθ / RafB = assay: Co-IP association of PKCθ with RafB; assay type: cell-based, rat
Procedure, shortened: (§1)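 Rat pancreatic acini are dispersed by collagenase and preincubated 2 hrs at 37 °C in HEPES (pH 7.45) incubation solution, then left unstimulated or given CCK (10 nM) or TPA (1 μM). Cells are lysed in CelLytic buffer with vanadate, PMSF and protease inhibitors. Lysate (750 μg/ml) is immunoprecipitated overnight at 4 °C with 4 μg anti-PKCθ plus protein G-agarose, PBS-washed, then analysed by SDS-PAGE/Western blot; ≥3 experiments.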

PKCθ / RafC = assay: Co-IP association of PKCθ with RafC; assay type: cell-based, rat; conditions: 2.5 min, 3 independent experiments; for association of PKCθ with RafC: CCK 10 nM or TPA 1 μM
PKCθ / tubulin = assay: Co-IP association of PKCθ with tubulin; assay type: cell-based, rat
Procedure, shortened: as §1

PKCθ / 14-3-3γ = assay: Co-IP association of PKCθ with 14-3-3γ; assay type: cell-based, rat; conditions: CCK 10 nM or TPA 1 μM, data not shown
[3] = test system: pancreatic acini (amylase secretion); assay: Amylase release from pancreatic acini; assay type: cell-based, rat; conditions: 15 minutes, basal 1.7±0.2, mean±S.E., 6 experiments
Procedure, shortened: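 Rat pancreatic acini from collagenase digestion; 2 h preincubation ± 20 μM PKCθ pseudosubstrate in HEPES-buffered (pH 7.45) standard incubation solution, then 15 min with secretagogue. Medium amylase measured with Phadebas reagent and expressed as % of total cellular amylase released during incubation. Means±S.E.; paired Student's t-test.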

PI-3 kinase = conditions: pancreatic acinar cells; ref [67]; cited from earlier work
PKCmu (PKD1) = conditions: pancreatic acinar cells; no reference printed at this sentence; cited from earlier work
phospholipase D = conditions: pancreatic acinar cells; ref [67]; cited from earlier work
Lyn = conditions: pancreatic acinar cells; ref [64]; cited from earlier work
PYK2/CAKβ = conditions: pancreatic acinar cells; ref [17]; cited from earlier work
PKCδ [4] = conditions: pancreatic acinar cells, cited from earlier work
CrKII = conditions: pancreatic acinar cells; ref [66]; cited from earlier work
PKCθ (T538) = conditions: ref [61]; cited from earlier work
PKCθ [5] = conditions: ref [62]; cited from earlier work
CCKB receptors = assay: CCKB receptor mediation of PKCθ T538 phosphorylation in pancreatic acini; assay type: cell-based, rat; conditions: 1 min, isolated acini, Western blot
PKCθ [6] = conditions: ref [56]; cited from earlier work
PKCδ [7] = conditions: ref [60]; cited from earlier work

O=C(O)Cn1c(C(=O)Nc2nc(-c3ccccc3Cl)cs2)cc2ccccc21 [SR27897, 1-[[2-(4-(2-chlorophenyl)-thiazol-2-yl)aminocarbonyl]indolyl]acetic acid]
inhibition of CCK-stimulated PKCθ phosphorylation, CCKA receptor antagonists (CCKA receptor; preincubated 5 min, then CCK 10 nM for 1 min): completely inhibited

CCCCCCCCCCCCCC(=O)O[C@@H]1[C@@H](C)[C@@]2(O)[C@@H](C=C(CO)C[C@]3(O)C(=O)C(C)=C[C@@H]23)[C@H]2C(C)(C)[C@]12OC(C)=O [TPA, 12-O-tetradecanoylphobol-13-acetate]
phosphorylation of PKD stimulated by TPA (PKD (pS744/748); TPA 1 μM, 5 min): 19.1±3.0 folds over control
association of PKCθ with MALT-1 (PKCθ / MALT-1): but not with MALT-1, Bcl-10, 14-3-3γ or Cbl
association of PKCθ with RafA (PKCθ / RafA): increase in the association
association of PKCθ with Lyn (PKCθ / Lyn): increase in the association
association of PKCθ with Akt (PKCθ / Akt): increase in the association
tmax of pT538 PKCθ phosphorylation [1]: 1.60±0.06 min
pT538 PKCθ phosphorylation, maximum at about 1 min ([1]; mean±S.E.): 188±13 % of control
pT538 PKCθ phosphorylation at 30 min ([1]; mean±S.E.): 171±23 % of control
phosphoT538 PKCθ in the membrane (immunofluorescence) (pT538 PKCθ): increased in the membrane in both cases (Panel B and C, Fig. 6, respectively), with the increase caused by TPA more prominent
association of PKCθ with p85 PI3K (PKCθ / p85 PI3K): but not an association with p85 PI3K
membrane associated PKCθ (PKCθ [2]; TPA, 5 min incubation): 189±59 % of control
association of PKCθ with Cbl (PKCθ / Cbl): but not with MALT-1, Bcl-10, 14-3-3γ or Cbl
association of PKCθ with RafB (PKCθ / RafB): but not an association with p85 PI3K, PKD1, RafB
association of PKCθ with RafC (PKCθ / RafC): increase in the association
association of PKCθ with tubulin (PKCθ / tubulin): but not an association with p85 PI3K, PKD1, RafB, Bcl-10, Cbl, MALT-1, tubulin
association of PKCθ with 14-3-3γ (PKCθ / 14-3-3γ): but not with MALT-1, Bcl-10, 14-3-3γ or Cbl

C[N+](C)(C)CCOC(N)=O [carbachol]
stimulation of PKCθ phosphorylation (pT538), secretagogues [1]: stimulated a significant increase
Amylase secretion (% total), −PKCθ inhibitor ([3]; Carbachol 1 μM): 6.8±0.7 % total
Amylase secretion (% total), −PKCθ inhibitor ([3]; Carbachol 1 mM): 6.2±0.7 % total

COOH-terminal octapeptide of cholecystokinin [CCK]
phosphorylation of PKD stimulated by CCK (PKD (pS744/748); CCK 10 nM, 2.5 min): 19.4±3.69 folds over control
association of PKCθ with MALT-1 (PKCθ / MALT-1): but not with MALT-1, Bcl-10, 14-3-3γ or Cbl
association of PKCθ with RafA (PKCθ / RafA): increase in the association
direct association of PKCθ with RafA at low CCK concentration or with CCK-JMV (PKCθ / RafA; CCK 0.1–1–10 nM or CCK-JMV): observed also at low CCK concentration
CCKA receptor state mediating PI-3 kinase activation (PI-3 kinase): mediated entirely by the activation of the high affinity receptor state
CCK stimulation of PKCθ activation mediated by the high affinity state CCKA receptor (CCKA receptor; from CCK-JMV versus CCK maximal effect): 30%
CCK concentration for maximal PKCmu (PKD1) activation (PKCmu (PKD1)): 10 nM
association of PKCθ with Lyn (PKCθ / Lyn): increase in the association
direct association of PKCθ with Lyn at low CCK concentration or with CCK-JMV (PKCθ / Lyn; CCK 0.1–1–10 nM or CCK-JMV): observed also at low CCK concentration
CCKA receptor state mediating phospholipase D activation (phospholipase D): mediated entirely by the activation of the high affinity receptor state
association of PKCθ with Akt (PKCθ / Akt): increase in the association
maximal stimulation of T538 phosphorylation of PKCθ ([1]; 10 nM, 1 minute, 4–5 independent experiments, mean±S.E.): 239±25 % of control
concentration of maximal effect, T538 PKCθ phosphorylation ([1]; dose-response, 1 minute): 10 nM
stimulation of PKCθ phosphorylation (pT538), secretagogues [1]: stimulated a significant increase
lowest concentration with detectable T538 PKCθ phosphorylation ([1]; pancreatic acinar cells): 0.1 nM
EC50 ([1]; read-out: half-maximal effect (EC50), T538 PKCθ phosphorylation, dose-response, 1 minute, 4–5 independent experiments, GraphPad 5.0): 0.174 ± 0.008 nM
tmax of pT538 PKCθ phosphorylation [1]: 0.78±0.08 min
pT538 PKCθ phosphorylation, maximum at about 1 min ([1]; mean±S.E.): 197±19 % of control
pT538 PKCθ phosphorylation at 30 min ([1]; mean±S.E.): 145±11 % of control
phosphoT538 PKCθ in the membrane (immunofluorescence) (pT538 PKCθ): increased in the membrane
share of Lyn activation due to high affinity CCKA receptor state (Lyn): 60%
share of maximal PYK2/CAKβ activation due to high affinity CCKA receptor state (PYK2/CAKβ): 20%
CCK concentration required to fully activate PKCδ (PKCδ [4]; no reference printed at this sentence): 100 nM
CCKA receptor state mediating PKCδ activation (PKCδ [4]; ref [14]): mediated only through activation of the low affinity CCKA receptor state
association of PKCθ with p85 PI3K (PKCθ / p85 PI3K): but not an association with p85 PI3K
membrane associated PKCθ (PKCθ [2]; CCK, 1 min incubation): 216±34 % of control
association of PKCθ with Cbl (PKCθ / Cbl): but not with MALT-1, Bcl-10, 14-3-3γ or Cbl
Amylase secretion (% total), −PKCθ inhibitor ([3]; CCK 0.03 nM): 5.1±0.8 % total
Amylase secretion (% total), −PKCθ inhibitor ([3]; CCK 0.1 nM): 7.1±0.6 % total
Amylase secretion (% total), −PKCθ inhibitor ([3]; CCK 100 nM): 4.5±0.4 % total
association of PKCθ with RafB (PKCθ / RafB): but not an association with p85 PI3K, PKD1, RafB
association of PKCθ with RafC (PKCθ / RafC): increase in the association
direct association of PKCθ with RafC at low CCK concentration or with CCK-JMV (PKCθ / RafC; CCK 0.1–1–10 nM or CCK-JMV): observed also at low CCK concentration
CCKA receptor state mediating CrKII phosphorylation (CrKII): mediated only through activation of the low affinity CCKA receptor state
association of PKCθ with tubulin (PKCθ / tubulin): but not an association with p85 PI3K, PKD1, RafB, Bcl-10, Cbl, MALT-1, tubulin
association of PKCθ with 14-3-3γ (PKCθ / 14-3-3γ): but not with MALT-1, Bcl-10, 14-3-3γ or Cbl

EGF: Epidermal growth factor
T538 PKCθ phosphorylation in A431 cells (PKCθ (T538)): increases T538 PKCθ phosphorylation

IGF: insulin-like growth factor 1
PKCθ catalytic activity in rhabdomyosarcoma cell line (PKCθ [5]): increases PKCθ catalytic activity

bombesin
stimulation of PKCθ phosphorylation (pT538), secretagogues [1]: stimulated a significant increase

gastrin
pT538 PKCθ phosphorylation by gastrin (CCKB receptors): did not produce any increase

insulin: known pancreatic growth factor
PKCθ activation in myocytes (PKCθ [6]): able to increase PKCθ activation

secretin: gastrointestinal hormone that causes an increase in the cAMP
stimulation of PKCθ phosphorylation (pT538), secretagogues [1]: Neither

vasoactive intestinal peptide [VIP]
stimulation of PKCθ phosphorylation (pT538), secretagogues [1]: Neither
PKCδ activation in cortical astrocytes (PKCδ [7]): activates PKCδ
Amylase secretion (% total), −PKCθ inhibitor ([3]; VIP 10 nM): 3.4±0.6 % total
